About 1,100 (0.33%) of roughly 330,000 compounds were called active.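 Rule for the calls: active = mean inhibition over replicate wells above about 20% (limit read from the data); inactive = the rest.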 The entries come from a sample that favours actives as a whole.

Sequence of Ubiquitin carboxyl-terminal hydrolase isozyme L5 (Homo sapiens) (Q9Y5K5 whole entry, looked up): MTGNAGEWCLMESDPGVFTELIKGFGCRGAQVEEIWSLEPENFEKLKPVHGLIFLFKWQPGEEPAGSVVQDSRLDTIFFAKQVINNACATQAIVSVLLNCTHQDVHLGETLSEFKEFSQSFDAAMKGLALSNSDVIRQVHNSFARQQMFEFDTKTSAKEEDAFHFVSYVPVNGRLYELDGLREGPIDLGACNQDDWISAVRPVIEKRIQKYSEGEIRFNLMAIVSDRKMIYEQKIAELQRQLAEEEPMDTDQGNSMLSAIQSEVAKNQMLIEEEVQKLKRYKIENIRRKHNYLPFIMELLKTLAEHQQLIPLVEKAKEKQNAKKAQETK

The target in the test is Ubiquitin carboxyl-terminal hydrolase isozyme L5 (Homo sapiens) (UniProt Q9Y5K5). Briefly: proteasome-bound UCH37 DUB activity blockers – biochemical, Ub-AMC cleavage, fluorescence, primary screen (AID 588478).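 Note: 0% = compound-free wells with enzyme and 100% = wells lacking proteasome.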 The following applies: purified proteasome/UCH37, Ub-AMC cleavage fluorescence; active compounds read high; concentration not given here. The procedure, abridged: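 assay system = human UCH37 enzyme supplied as purified proteasome complex | amount = proteasome at 0.15 nM in the dispensed enzyme solution | schedule = 30 min compound-proteasome preincubation then 25 min substrate reaction, room temperature | measured by = fluorescence, ex 355 nm, em 460 nm | benchmarks = no-proteasome wells (full inhibition) and compound-free wells (no inhibition)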
Usually inhibition stands for the relative decrease from the control value, in per cent. Take `COC1=C(N2CCOCC2)C(=O)c2ccccc2C1=O`: the inhibition is 33.9% (active).

With `Cc1oc(N=Cc2cccc([N+](=O)[O-])c2)c(C#N)c1C`, the inhibition was 4.11% (inactive).

Take `Cc1cc(/C=C2/C(=N)N3C(=NC2=O)SN=C3S(C)(=O)=O)c(C)n1-c1ccccc1`: the inhibition was 33.8% (active).

Take `CC(C)CC[n+]1ccn(C2=C([O-])c3ccccc3C(=O)/C2=N\S(=O)(=O)c2ccccc2)c1`: the inhibition was 32.4% (active).

As for `CC(=NNC(=O)c1nnn(-c2nonc2N)c1CSc1ccc(Cl)cc1)c1ccco1`, the inhibition is 0.0783% (inactive).

Consider `Cn1c(=O)n(C)c2cc(C=Nn3cnnc3)ccc21`, for which the inhibition is -35.7% (inactive).

On to `COC(=O)c1nn(-c2ccccc2)c(Sc2ccc(Cl)cc2)c1C=NO`, for which the inhibition was -1.82% (inactive).

With `Cc1ccc(C=NNC(=O)CSc2nc3ccccc3c(=O)n2-c2ccccc2)s1`, the inhibition is 4.54% (inactive).

Regarding `CC(C)(C)c1cc(=O)n2c(nc3ccccc32)[nH]1`, the inhibition is -27.1% (inactive).

For `COC(=O)[C@H](C)[C@H]1C[C@]1(C)[C@H](NC(=O)OCc1ccccc1)c1ccccc1`, the inhibition was 31% (active).

As for `O=C(N[C@@H](Cc1ccccc1)C(=O)OCc1ccccc1)c1nc[nH]c1C(=O)NC1CCNCC1`, the inhibition was -1.66% (inactive).

With `Cc1cc(=O)n2nc(N3CCC(C(=O)Nc4c(F)c(F)c(F)c(F)c4F)CC3)sc2n1`, the inhibition is -5.44% (inactive).

As for `Cc1nnc(SCC(=O)N(C(C)C)C(C)C)nc1C`, the inhibition is 32.8% (active).

For `CC(=NNC(=S)NC(C)C)c1ccc(Cl)s1`, the inhibition is 8.08% (inactive).

With `Nc1nonc1C(=O)NN=Cc1ccc(-c2cccc([N+](=O)[O-])c2)o1`, the inhibition was 9.92% (inactive).

For the compound `O=C1c2ccccc2-c2ncnc3c(N4CCOCC4)cc(N4CCOCC4)c1c23`, the inhibition is 17.7% (inactive).

Take `COc1ccc(C(C)=NNC(=O)c2ccc(N(C)C)cc2)cc1`: the inhibition was 3.67% (inactive).

Regarding `Cc1cccc(OCC(=O)NN=C/C=C/c2ccc3c(c2)OCO3)c1C`, the inhibition is -10.5% (inactive).

As for `CC(=NNC(=O)Cc1c[nH]c2ccccc12)c1ccc2ccccc2c1`, the inhibition was -2.68% (inactive).

Take `CCN(CC)CCn1c2ccc(Cl)cc2c2nc(C)sc21`: the inhibition was 7.52% (inactive).

For the compound `CC(=NNc1cc(N2CCOCC2)ncn1)c1ccccc1`, the inhibition was 2.94% (inactive).

As for `O=C(NN=Cc1ccc(-c2ccccc2[N+](=O)[O-])o1)C1COc2cc3ccccc3cc2O1` (centres undefined), the inhibition is 7.82% (inactive).

For the compound `Cc1nn(-c2ccccc2)c(Cl)c1C=NO`, the inhibition is 1.54% (inactive).

In the case of `COc1cccc(/C=C/C(=O)OCC(=O)N2CCN(c3ccccc3)CC2)c1`, the inhibition was -11.1% (inactive).

The record behind these values is PubChem BioAssay AID588478 (ICCB-Longwood Screening Facility, Harvard Medical School, 2011).
